# Results from paper PMC3384716 (Steroids, 2012).
# Experiments:
# PR = molecular target: T1, PR (Homo sapiens, UniProt P06401); experiment: PR reporter gene assay; format: cell-based
# T1 sequence (P06401 165-933 limits assumed): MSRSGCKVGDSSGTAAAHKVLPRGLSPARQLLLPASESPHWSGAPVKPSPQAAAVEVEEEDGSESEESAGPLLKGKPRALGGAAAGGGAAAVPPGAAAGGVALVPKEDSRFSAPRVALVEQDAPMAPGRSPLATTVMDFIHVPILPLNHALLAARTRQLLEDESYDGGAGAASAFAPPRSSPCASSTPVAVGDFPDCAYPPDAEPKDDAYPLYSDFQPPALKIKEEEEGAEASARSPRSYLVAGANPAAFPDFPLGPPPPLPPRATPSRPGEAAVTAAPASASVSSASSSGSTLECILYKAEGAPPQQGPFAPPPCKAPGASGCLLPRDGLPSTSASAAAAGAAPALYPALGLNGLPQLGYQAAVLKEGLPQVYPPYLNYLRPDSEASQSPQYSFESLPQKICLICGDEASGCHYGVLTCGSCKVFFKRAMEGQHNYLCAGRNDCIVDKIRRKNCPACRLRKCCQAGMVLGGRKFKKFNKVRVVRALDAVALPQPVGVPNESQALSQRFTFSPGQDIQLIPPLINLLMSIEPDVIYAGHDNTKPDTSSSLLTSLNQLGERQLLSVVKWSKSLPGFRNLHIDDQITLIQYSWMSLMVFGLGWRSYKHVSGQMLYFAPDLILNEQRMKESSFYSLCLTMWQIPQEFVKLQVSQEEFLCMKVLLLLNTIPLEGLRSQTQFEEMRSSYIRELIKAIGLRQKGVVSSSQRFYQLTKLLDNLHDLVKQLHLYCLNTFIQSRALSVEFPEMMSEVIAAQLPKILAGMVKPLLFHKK
# ER = molecular target: T2, ER (Homo sapiens, UniProt P03372); experiment: ER reporter gene assay; format: cell-based; details: 10 μM compound, 5 nM estradiol, 24 h; % of maximal luciferase activity (100%)
# T2 sequence (P03372 1-595): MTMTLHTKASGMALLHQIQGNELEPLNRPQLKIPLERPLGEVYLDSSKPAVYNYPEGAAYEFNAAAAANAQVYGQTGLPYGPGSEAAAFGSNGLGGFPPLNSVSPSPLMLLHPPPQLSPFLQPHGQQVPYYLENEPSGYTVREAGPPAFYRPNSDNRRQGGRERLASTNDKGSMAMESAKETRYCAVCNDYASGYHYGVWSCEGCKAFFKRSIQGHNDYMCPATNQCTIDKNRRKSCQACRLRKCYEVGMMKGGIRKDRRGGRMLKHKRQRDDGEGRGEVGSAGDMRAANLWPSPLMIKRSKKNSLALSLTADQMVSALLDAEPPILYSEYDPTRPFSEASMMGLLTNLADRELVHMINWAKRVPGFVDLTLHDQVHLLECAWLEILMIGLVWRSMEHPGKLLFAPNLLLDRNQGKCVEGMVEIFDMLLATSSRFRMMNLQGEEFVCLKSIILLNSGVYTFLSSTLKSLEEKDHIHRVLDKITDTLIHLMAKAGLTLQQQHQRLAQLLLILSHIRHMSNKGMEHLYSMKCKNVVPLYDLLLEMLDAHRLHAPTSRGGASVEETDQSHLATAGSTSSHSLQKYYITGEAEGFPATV
# [1] = test system: endogenous PR-regulated alkaline phosphatase activity in T47D breast cancer cells; experiment: Progesterone-induced alkaline phosphatase assay in T47D cells; format: cell-based, human; details: by 5 μM
# Method in brief: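 T47D cells were moved to phenol red-free medium with 10% charcoal-dextran FBS four days ahead. Cells were seeded overnight, then treated 24 h with 2.5 nM progesterone ± test compound in DMSO. Supernatant assayed with CSPD/diethanolamine pH 9.5 buffer, 1 h at RT, luminescence (542 nm). Untreated-compound activity = 100%; ≥3 experiments, mean ± SEM.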
# [2] = molecular target: purified luciferase protein (Photinus pyralis, UniProt P08659); experiment: Enzyme inhibition assay with purified luciferase protein; format: biochemical; details: 0.05 ng pure luciferase protein, 10 μM compound
# Method in brief: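 Purified firefly luciferase was used at a final 0.01 ng/μl in OneGlo buffer, with test compound diluted to 10 μM in buffer. After adding BrightGlo luciferase reagent, samples were held 5 min and luminescence measured.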
# [3] = molecular target: T3, alkaline phosphatase (AlkP) (Homo sapiens, UniProt P05186); experiment: Direct alkaline phosphatase inhibition in cell lysates; format: biochemical; details: lysates of progesterone-treated cells, 10 μM compound, 15 minutes
# T3 sequence (P05186 18-524): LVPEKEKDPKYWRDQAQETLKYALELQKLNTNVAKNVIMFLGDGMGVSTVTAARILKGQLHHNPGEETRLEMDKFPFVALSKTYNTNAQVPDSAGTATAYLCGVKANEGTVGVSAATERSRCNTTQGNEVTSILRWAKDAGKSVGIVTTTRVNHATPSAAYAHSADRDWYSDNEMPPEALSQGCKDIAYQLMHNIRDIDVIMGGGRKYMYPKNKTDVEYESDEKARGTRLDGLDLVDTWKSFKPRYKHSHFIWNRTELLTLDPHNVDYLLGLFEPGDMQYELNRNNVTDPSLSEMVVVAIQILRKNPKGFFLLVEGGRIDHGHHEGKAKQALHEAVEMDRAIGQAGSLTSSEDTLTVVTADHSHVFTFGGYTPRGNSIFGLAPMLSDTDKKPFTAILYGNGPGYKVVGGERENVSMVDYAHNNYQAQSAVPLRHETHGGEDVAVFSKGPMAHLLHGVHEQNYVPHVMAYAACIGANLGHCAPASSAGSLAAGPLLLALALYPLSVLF
# Method in brief: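 Lysates of cells given 2.5 nM progesterone to induce AlkP were aliquoted and exposed to 10 μM test compound for 15 min. Then added: buffer of 100 mM diethanolamine pH 9.5, 1 mM MgCl2, 0.4 mM CSPD chemiluminescent substrate and 1X Emerald II enhancer. After 1 h at room temperature, luminescence was read.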
# [4] = test system: alkaline phosphatase mRNA; experiment: qRT-PCR of progesterone-induced alkaline phosphatase mRNA; format: cell-based, human; details: 10 nM P, 24 h
# pS2 mRNA = experiment: qRT-PCR of 17β-estradiol-induced pS2 mRNA; format: cell-based; details: 2 hours; compound 51 at 5 μM
# [5] = molecular target: T4, purified full length recombinant human PR-B (Homo sapiens, UniProt P06401); experiment: Competitive radiometric receptor binding assay
# T4 sequence (P06401 1-933): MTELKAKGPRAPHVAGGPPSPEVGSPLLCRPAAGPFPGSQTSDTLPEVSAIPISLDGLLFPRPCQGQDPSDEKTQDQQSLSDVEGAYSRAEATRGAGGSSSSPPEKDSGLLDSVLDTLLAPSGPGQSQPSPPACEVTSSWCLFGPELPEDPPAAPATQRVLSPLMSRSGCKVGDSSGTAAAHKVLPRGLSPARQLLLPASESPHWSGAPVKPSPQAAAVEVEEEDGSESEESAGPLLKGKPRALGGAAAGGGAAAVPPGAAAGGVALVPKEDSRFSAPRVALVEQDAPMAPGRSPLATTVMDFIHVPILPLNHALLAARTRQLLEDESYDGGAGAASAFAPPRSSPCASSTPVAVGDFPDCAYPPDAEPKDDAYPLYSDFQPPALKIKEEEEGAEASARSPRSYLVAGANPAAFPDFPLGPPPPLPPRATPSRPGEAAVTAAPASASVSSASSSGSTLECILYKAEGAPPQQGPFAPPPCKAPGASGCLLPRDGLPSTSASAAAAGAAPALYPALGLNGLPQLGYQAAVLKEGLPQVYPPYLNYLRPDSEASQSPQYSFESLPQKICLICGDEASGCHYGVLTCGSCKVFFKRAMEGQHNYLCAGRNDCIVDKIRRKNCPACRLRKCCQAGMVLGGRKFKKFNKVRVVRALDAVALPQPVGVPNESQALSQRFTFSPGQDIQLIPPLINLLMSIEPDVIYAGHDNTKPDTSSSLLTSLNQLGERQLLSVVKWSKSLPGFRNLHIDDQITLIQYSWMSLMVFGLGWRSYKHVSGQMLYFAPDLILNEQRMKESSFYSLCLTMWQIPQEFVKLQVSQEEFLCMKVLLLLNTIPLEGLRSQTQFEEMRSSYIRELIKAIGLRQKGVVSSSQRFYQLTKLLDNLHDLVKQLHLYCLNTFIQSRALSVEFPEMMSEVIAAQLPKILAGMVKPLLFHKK
# purified luciferase protein, sequence (P08659 whole entry): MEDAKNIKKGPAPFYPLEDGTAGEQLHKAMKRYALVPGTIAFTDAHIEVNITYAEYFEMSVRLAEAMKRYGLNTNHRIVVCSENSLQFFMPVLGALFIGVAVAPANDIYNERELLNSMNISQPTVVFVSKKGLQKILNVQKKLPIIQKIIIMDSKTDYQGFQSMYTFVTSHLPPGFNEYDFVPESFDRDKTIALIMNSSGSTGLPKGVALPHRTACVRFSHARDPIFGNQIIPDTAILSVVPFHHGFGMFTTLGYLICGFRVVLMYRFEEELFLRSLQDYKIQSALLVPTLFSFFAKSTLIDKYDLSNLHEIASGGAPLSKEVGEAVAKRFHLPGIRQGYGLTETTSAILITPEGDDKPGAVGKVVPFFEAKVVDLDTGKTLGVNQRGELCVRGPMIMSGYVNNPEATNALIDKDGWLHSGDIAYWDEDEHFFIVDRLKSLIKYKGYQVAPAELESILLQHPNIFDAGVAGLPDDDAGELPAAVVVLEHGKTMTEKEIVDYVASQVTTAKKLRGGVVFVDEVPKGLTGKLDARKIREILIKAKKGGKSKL
smiles,measurement,setting,value
"CCC(CC)CSc1nc2c([nH]1)c(=S)n(C)c(=O)n2C [Compound 51, 6-thio-8-(2-ethylbutyl)thiotheophylline]",agonist activity,PR; concentrations of 30 μM and higher,no observed agonist activity
same,fold more potent inhibitor of PR than GR,"PR; same T47D cells, same MMTV-luciferase reporter",6.1 fold
same,Reporter Assay (% Activity) ER,ER,54%
same,inhibition of progesterone-induced AlkP activity at 5 μM,[1],complete inhibition
same,direct inhibition of luciferase enzymatic activity,[2],did not inhibit
same,direct inhibition of alkaline phosphatase activity in lysates,[3],failed to significantly inhibit activity
same,inhibition of progesterone induction of AlkP mRNA,[4]; 5 μM compound,74%
same,inhibition of progesterone induction of AlkP mRNA (in words),[4]; 10 μM compound,completely blocked
same,effect on 17β-estradiol induction of pS2 mRNA,pS2 mRNA,no effect
same,fold weaker binding to PR than R5020,"[5]; 10 nM tritiated R5020, 10 nM PR-B, 18-24 h at 0°C","4,700 fold"
same,ability to compete with radio-labeled R5020 for binding to PR,[5]; at functionally significant concentrations,little or no ability to compete
